proCasp3 act: procaspase-3 (human) activation; P42574; recombinant procaspase-3 D3A, Ac-DEVD-pNA absorbance 405 nm; activation, % at 8.5 µM; hit rate 0.11% among 330,000;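 active means activation above the mean of all tested compounds plus 3 SD, cut at about 21% in these data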;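 further: 0% = DMSO alone and 100% = DMSO wells spiked with extra 5 µM PC-3 D3A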
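Assay system – Procaspase-3 D3A mutant, all three cleavage aspartates alanine · Controls – DMSO-only low control, 5 µM PC-3 D3A high control · Schedule – 1 h compound preincubation, 2 h substrate hydrolysis at 25 °C · Signal – 405 nm absorbance of p-nitroaniline, reads at 0 and 120 min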
HGIII-sPLA2 inh: Inhibits HGIII-sPLA2 liposome hydrolysis, primary screen; hit rate 0.56% among 370,000; QFRET BODIPY PC-A2 liposome hydrolysis, fluorescence; inhibition, % at 12.2 µM; Q9NZ20;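 active means inhibition above mean plus 3 SD of compounds lying within the high and low control bounds, cut at about 19% in these data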;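 further: 0% = median of test compound wells and 100% = no enzyme DMSO wells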
proCasp7 act: counter-screen for procaspase-3 activators: activators of human procaspase-7; P55210; recombinant procaspase-7, Ac-DEVD-pNA absorbance 405 nm; D23A/D198A/D206A triple mutant, cannot self-cleave; scale: DMSO 0, 5 µM enzyme 100; activation, % at 8.5 µM; hit rate 0.093% among 330,000;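 active means percent activation above the screen-wide mean plus 3 SD, cut at about 25% in these data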
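Assay system: Uncleavable procaspase-7 mutant enzyme; Input: 2 µM procaspase-7 mutant as dispensed; Also added: DEVD-pNA substrate; Medium: Zinc-free HEPES pH 7.4 with 300 mM NaCl, 0.01% Triton X-100; Timing: 1 h compound preincubation, 2 h substrate cleavage, 25 °C; Measured by: Epi-absorbance of released pNA at 405 nm, two timepoints.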
PLC-gamma1 inh: blocks human PLC-gamma1 enzyme activity. AID 720700. purified PLC-gamma1, fluorogenic substrate, fluorescence. P19174. hit rate 0.84% among 370,000. inhibition, % at 12.2 µM; in the data active means inhibition above about 9.5%
Target sequence (P19174 whole entry, looked up): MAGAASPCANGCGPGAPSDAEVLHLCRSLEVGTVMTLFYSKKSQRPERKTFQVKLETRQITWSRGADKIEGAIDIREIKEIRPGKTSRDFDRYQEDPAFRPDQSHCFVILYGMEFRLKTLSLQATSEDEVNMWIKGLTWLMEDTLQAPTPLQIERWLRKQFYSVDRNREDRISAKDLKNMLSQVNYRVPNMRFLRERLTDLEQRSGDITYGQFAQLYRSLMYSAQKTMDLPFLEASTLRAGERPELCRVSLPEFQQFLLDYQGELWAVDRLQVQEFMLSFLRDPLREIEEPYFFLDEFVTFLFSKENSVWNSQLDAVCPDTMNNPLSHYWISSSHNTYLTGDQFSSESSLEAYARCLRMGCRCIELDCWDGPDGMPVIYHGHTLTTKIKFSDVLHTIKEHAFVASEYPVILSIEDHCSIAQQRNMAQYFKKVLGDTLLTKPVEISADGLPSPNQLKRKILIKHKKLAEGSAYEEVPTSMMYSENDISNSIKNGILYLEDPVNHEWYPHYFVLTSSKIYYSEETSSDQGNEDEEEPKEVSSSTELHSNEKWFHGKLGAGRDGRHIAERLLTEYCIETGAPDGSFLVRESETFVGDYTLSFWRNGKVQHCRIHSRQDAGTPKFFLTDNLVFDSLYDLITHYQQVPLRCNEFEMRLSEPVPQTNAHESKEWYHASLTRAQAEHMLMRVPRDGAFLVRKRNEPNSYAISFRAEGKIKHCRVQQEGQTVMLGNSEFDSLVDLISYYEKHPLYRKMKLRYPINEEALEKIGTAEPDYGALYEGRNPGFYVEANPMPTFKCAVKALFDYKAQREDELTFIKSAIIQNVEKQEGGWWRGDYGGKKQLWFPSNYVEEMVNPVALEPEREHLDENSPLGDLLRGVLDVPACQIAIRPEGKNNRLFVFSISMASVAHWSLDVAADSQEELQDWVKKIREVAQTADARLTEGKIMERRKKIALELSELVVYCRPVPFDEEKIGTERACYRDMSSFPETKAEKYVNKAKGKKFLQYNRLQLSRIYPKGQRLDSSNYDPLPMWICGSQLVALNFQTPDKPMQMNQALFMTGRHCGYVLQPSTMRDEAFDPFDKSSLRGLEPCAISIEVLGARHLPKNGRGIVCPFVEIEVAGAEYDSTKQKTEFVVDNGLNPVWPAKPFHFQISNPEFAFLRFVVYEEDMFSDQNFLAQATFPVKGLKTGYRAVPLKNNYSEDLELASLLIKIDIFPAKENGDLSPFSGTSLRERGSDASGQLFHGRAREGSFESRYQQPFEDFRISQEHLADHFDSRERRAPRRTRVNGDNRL
PLCb3 inh: inhibitors of human phospholipase C beta3. inhibition, % at 12.2 µM. AID 720704. Purified PLC-beta3, fluorogenic substrate, fluorescence. hit rate 0.18% among 370,000;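 further: 0% = median of compound wells on plate and 100% = full blocker control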
PLCg1 ctr: inhibits human PLC-gamma1 in PLC-beta3 counter-screen. shares compounds with PLC-gamma1 inh. hit rate 3.1% among 3,300. purified PLC-gamma1, fluorogenic substrate, fluorescence. inhibition, % at 12.3 µM; in the data active means inhibition above about 9.5%
PLCb3 confirm: confirmation of human PLC-beta3 inhibitors | shares compounds with PLC-gamma1 inh | purified PLC-beta3, fluorogenic substrate fluorescence | inhibition, % at 12.3 µM | hit rate 1% among 3,300 | AID 743261
* hit, by the source's call; . = no result given. Sampled rows, rich in hits. Any-hit rate of the full collection: about 1.6%. Unless noted, no stated cut-off is given here; in the data, active means inhibition above about 11%; inactive means the rest.

SMILES | proCasp3 act | HGIII-sPLA2 inh | proCasp7 act | PLC-gamma1 inh | PLCb3 inh | PLCg1 ctr | PLCb3 confirm
CC(C)C[C@@H](CO)N1CCN(C)CCC1=O | 7 | 16 | 9 | 14* | 5 | -6 | -2
O=c1oc2ccc(NS(=O)(=O)c3cccc4cccnc34)cc2s1 | -19 | -22 | -26 | 10* | -3 | 0 | -1
COc1ccc(S(=O)(=O)N2CCC(N3CCCCC3)CC2)cc1 | 4 | 5 | -6 | 9.7* | 5 | -1 | -1
COC(=O)[C@]12C[C@H](CC(=O)NCCc3ccccc3OC)C(=O)N(CCc3ccc(OC)c(OC)c3)C1=C[C@H](COCc1ccccc1)O[C@@H]2C | . | -4 | . | 13* | 6 | -4 | -1
COC(=O)c1ccc(N2C(=O)C3CC=CC(C)C3C2=O)cc1 (stereo unspecified) | -5 | 0 | -4 | 10* | 4 | -4 | -2
COC(=O)C(C(=O)N1CCN(C)CC1)C1CCCCCC1 (stereo unspecified) | 4 | 0 | -13 | 0 | 0 | . | .
COC(=O)CSc1nnc(C)n1-c1cccc(OC)c1 | 5 | -1 | 4 | 0 | 2 | . | .
CCCCC(=O)Nc1ccc(N2CCCC2)cc1 | 2 | -4 | 3 | -14 | -13 | . | .
COc1ccc(C(O)c2nc(-c3cccc4cccnc34)cs2)cc1 (stereo unspecified) | . | -13 | . | -9 | -21 | . | .
Cc1cccc(OCCCn2c(CO)nc3ccccc32)c1 | -2 | 3 | 1 | 12* | 3 | -4 | -1
Cc1onc(-c2ccccc2Cl)c1C(=O)N1CCOC12CCCCC2 | 3 | -3 | 4 | 4 | 11* | 1 | 4
Cc1nc2sccn2c(=O)c1S(=O)(=O)Nc1ccc(N2CCN(C(=O)C(C)C)CC2)cc1 | -4 | 1 | -5 | 12* | 6 | -5 | 0
N/C(=N\NS(=O)(=O)c1ccccc1)c1ccccn1 | -10 | -1 | -3 | 1 | -4 | . | .
COc1ccccc1C(CCNCc1ccc(N(C)C)cc1)c1ccc(OC(C)C)cc1 (stereo unspecified) | -1 | -13 | -1 | 10* | -3 | 1 | 5
Cn1c(Oc2ccncc2)nc2cc(-c3ccsc3)sc2c1=O | . | 4 | . | -1 | -8 | . | .
CN(C)c1ccc(/C=N/n2c(-c3ccccc3Br)n[nH]c2=S)cc1 | -30 | 9 | -38 | -10 | -20 | . | .
COc1ccc(OC)c(NC(=O)CCNS(=O)(=O)c2ccc3c(c2)oc(=O)n3C)c1 | -4 | -1 | 4 | 6 | 12* | -3 | -2
C=CCNC(=O)CN(C(=O)Cc1ccc(Cl)nc1)c1cccc(Br)c1 | . | -1 | . | 1 | -1 | . | .
Cc1c(Cl)cnc(NC(=O)COC(=O)c2cccc(S(=O)(=O)N3CCOCC3)c2)c1Cl | . | 2 | . | 0 | 4 | . | .
CCC(=O)N1CCCC1(C)C(=O)Nc1cccc(Oc2ccccc2)c1 (stereo unspecified) | . | 7 | . | 0 | 2 | . | .
O=C(Cn1cc(S(=O)(=O)Cc2ccc([N+](=O)[O-])cc2)c2ccccc21)N1CCOCC1 | 0 | 3 | 5 | 5 | -8 | . | .
O=C(COC(=O)/C=C/c1ccc(F)cc1)NC1CCS(=O)(=O)C1 (stereo unspecified) | . | 6 | . | -2 | 1 | . | .
CN1C(=O)c2ccccc2Cc2c(NCc3ccccc3)ncnc21 | . | 1 | . | 1 | 2 | . | .
COc1ccccc1N(C)S(=O)(=O)c1ccc(C(=O)N(C)Cc2cccc(OC)c2OC)cc1 | . | -10 | . | 6 | 3 | . | .
COc1ccc(CNC(=O)C2(c3ccc(Cl)cc3)CC2)cc1 | -3 | 4 | 9 | 14* | 10 | -6 | 1
SMILES | proCasp3 act | HGIII-sPLA2 inh | proCasp7 act | PLC-gamma1 inh | PLCb3 inh | PLCg1 ctr | PLCb3 confirm
COc1ccc(CNC(=O)c2cc(S(=O)(=O)N3CCCCC3)ccc2Cl)cc1OC | 2 | -6 | 7 | 1 | 13* | -4 | 3
CSCC[C@H](NC(=O)c1nn(C)c(=O)c2ccccc12)c1nc2ccccc2[nH]1 | 6 | 2 | 1 | 13* | 1 | -9 | -6
CCCCOC(=O)n1c(=O)oc2cc(S(=O)(=O)N3CCCCC3)ccc21 | 7 | -40 | 8 | 11* | 1 | -3 | -1
O=c1[nH]nc(-c2ccc(NCCCO)c([N+](=O)[O-])c2)c2ccccc12 | 0 | 7 | 3 | 13* | 3 | -2 | -6
Cn1c(CC(=O)c2ccc(Br)cc2)[n+](C)c2ccccc21 | 3 | -1 | 6 | -4 | 2 | . | .
COc1ccc(OC)c(S(=O)(=O)N2CCN(CC(O)CN3CCOCC3)CC2)c1 (stereo unspecified) | 0 | 1 | 11 | 4 | -5 | . | .
CC(C)c1cc(C(=O)N2CCCC(Nc3ccc(F)cc3)C2)nc(N)n1 (stereo unspecified) | -5 | 3 | 0 | -12 | -16 | . | .
CCCCCCCCCCOC(=O)Cn1c(COc2ccccc2)[n+](C)c2ccccc21 | -6 | -158 | 8 | 9.5* | 0 | -5 | -5
O=C1c2ccccc2C(=O)N1Cc1cccnc1 | 1 | 12 | -9 | 12* | 5 | -5 | 0
Cc1ccccc1Cn1cc(CN2[C@@H](CC(C)C)COc3cc(Br)ccc3S2(=O)=O)nn1 | . | 0 | . | 1 | 3 | . | .
O=C1NC(=S)N/C1=C/c1cccnc1 | 3 | 2 | -4 | 11* | 10 | -2 | -3
O=C(Nn1cnnc1)c1cc([N+](=O)[O-])cc([N+](=O)[O-])c1 | -4 | -2 | 9 | 2 | 3 | . | .
COC(=O)c1ccccc1NN=Nc1ccccc1[N+](=O)[O-] | . | 5 | . | 2 | 13* | -3 | 0
O=C(N[C@@H](Cc1ccccc1)C(=O)Nc1ccc(F)cc1)C1CCNCC1 | 5 | 7 | 6 | 6 | -3 | . | .
COc1ccc(NC(=O)C2Cc3c(-c4ccc(NC(C)=O)cc4)ccnc3O2)cn1 (stereo unspecified) | . | -3 | . | 0 | 0 | . | .
COCCC(=O)N1CCC(Oc2ccc(C(=O)N3CCCC(OC)C3)cc2)CC1 (stereo unspecified) | 7 | 4 | 7 | 4 | 12* | -1 | -7

Source: PubChem BioAssay
